Compounds with a hit are over-represented: about 2.6% of the library has one in this group of screens.
AF4-AF9 inh: inhibitors of AF4 peptide binding to AF9, primary screen, biochemical, AlphaScreen, biotin-AF4 peptide, FLAG-AF9, single point; 350,000 tested, 0.47% active; Protein AF-9 (Homo sapiens), P42568; AID 651704, 2012; inhibition, % at 10 µM;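 active = every replicate reaching a set inhibition limit, whatever the replicate mean, cut at about 25% in these data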
GSIS activator: GLuc luminescence reporter in INS-1E cells, primary screen for activators of glucose-dependent secretion of insulin | INS-1E GLuc reporter insulin secretion, 2-3 h | activation, % at 16.6 µM | 370,000 tested, 0.61% active | AID 743287, 2014;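 active = lowest replicate activation of at least 40%, so every replicate reaches that level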
RAD54 branch: inhibitors of human RAD54 branch migration, primary screen, biochemical, fluorescence, single point; DNA repair and recombination protein RAD54-like (Homo sapiens), Q92698; RAD54 Holliday junction branch migration, FAM/BHQ fluorescence; inhibition, % at 10.4 µM; 360,000 tested, 0.14% active;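 active = mean normalized replicate activity at least 40 and at least half of replicates scoring 40 or more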;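 also: inhibitors cause a drop in the FAM fluorescence signal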
E-sel inducer: E-selectin induction in HUVECs, primary screen, imaging, HUVEC, immunofluorescence imaging, single point; P16581; 260,000 tested, 0.37% active; activation, % at 7.58 µM; normalized: neutral wells 0, TNF-alpha wells 100; AID 686992, 2013;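 active = mean E-selectin-positive cell signal at least 10% of the positive control, reached in at least 60% of replicates, without over 20% cell loss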
Target sequence (P16581 whole entry, looked up): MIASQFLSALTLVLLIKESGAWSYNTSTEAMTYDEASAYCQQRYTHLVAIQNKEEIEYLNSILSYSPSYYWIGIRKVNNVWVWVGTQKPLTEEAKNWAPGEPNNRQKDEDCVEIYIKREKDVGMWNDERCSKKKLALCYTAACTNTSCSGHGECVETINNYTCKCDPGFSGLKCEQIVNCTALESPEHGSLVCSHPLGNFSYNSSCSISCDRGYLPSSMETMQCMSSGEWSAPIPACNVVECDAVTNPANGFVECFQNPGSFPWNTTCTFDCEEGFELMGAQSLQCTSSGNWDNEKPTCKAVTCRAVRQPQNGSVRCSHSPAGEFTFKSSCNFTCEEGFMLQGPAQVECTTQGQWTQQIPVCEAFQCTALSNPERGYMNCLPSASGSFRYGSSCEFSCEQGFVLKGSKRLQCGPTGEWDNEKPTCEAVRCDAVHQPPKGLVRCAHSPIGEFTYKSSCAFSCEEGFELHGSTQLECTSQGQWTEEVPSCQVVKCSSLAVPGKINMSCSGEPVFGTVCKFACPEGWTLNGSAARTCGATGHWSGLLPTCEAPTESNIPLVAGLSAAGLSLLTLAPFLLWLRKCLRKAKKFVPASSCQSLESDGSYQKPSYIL
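System: HUVEC / Compound: single concentration / Signal: immunofluorescence imaging / Read-out: percent E-selectin-positive cells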
RAD52 anneal inh: RAD52 DNA annealing inhibitors, primary screen, biochemical, FRET, single point, set 2. recombinant RAD52 DNA annealing, FRET fluorescence. 360,000 tested, 0.46% active. inhibition, % at 18.7 µM;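 active = every replicate showing at least 50% inhibition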
rRNA inh HTS: reduced GFP signal of wild-type E. coli, primary screen, bacterial rRNA inhibitor project, GFP/RFP fluorescence, OD600, single point; E. coli WT GFP vs humanized-ribosome RFP mutants, 24 h; hits give low values; DMSO median 0, no signal -100; GFP signal change (wild-type ribosome), % (no concentration beside the values); 350,000 tested, 1.6% active;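 active = significant combined selectivity score with lowered wild-type GFP, culture density cut under 30%, mutant RFP and density less affected; inactive = any of these conditions unmet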
Numbers stand for hits; – = inactive; ? = inconclusive; · = no result shown.

SMILES	AF4-AF9 inh	GSIS activator	RAD54 branch	E-sel inducer	RAD52 anneal inh	rRNA inh HTS
CCN=C1NC(c2ccc(C(F)(F)F)cc2)C(C(=O)OC)=C(C)N1Cc1cccc(C(F)(F)F)c1 (centres undefined)	·	41	·	–	–	–
COc1ccc(CCN(C)C(=O)Cn2c(=O)oc3ccccc32)cc1OC	–	70	–	·	–	–
CCN(CC)CCN(C(=O)c1ccccc1OC)c1nc2ccc(F)cc2s1	–	–	·	–	–	-22
Cn1cnc(C(=O)NCc2ccccc2)c1C(=O)NCc1ccccc1	–	–	–	–	–	-31.5
O=C(O)c1ccccc1/C=N/NC(=O)C1CCCCC1	–	–	–	–	–	–
CN(C)CC(=O)NC[C@H]1N[C@@H](CO)[C@H]1c1ccc(-c2cccc(C#N)c2)cc1	–	–	–	–	51.3	–
Cc1c(P(=S)(c2ccccc2)c2ccccc2)[n+]2ccccc2n1C/C=C/c1ccccc1	–	243	–	–	–	–
C#CCOCCOCCOCCNc1nc(N2CCN(C(=O)[C@H](CCCN=C(N)N)n3cc(C(N)[C@@H](C)CC)nn3)CC2)nc(N2CCN(C(=O)[C@H](CC(N)=O)n3cc([C@@H](N)CC(N)=O)nn3)CC2)n1 (some centres undefined)	25.2	–	–	–	–	–
CCOc1c2ccc(C(=O)NCCc3ccc(C)cc3)cc2nn1CC	–	–	–	–	–	-24
CC(C)c1ccc(NC2CCCN(C(=O)c3cccnc3)C2)cc1 (centres undefined)	–	76	–	–	–	–
CC(C)NC(=O)N[C@@H]1C=C[C@@H](CC(=O)NCc2ccc(Oc3ccccc3)cc2)O[C@@H]1CO	–	–	–	–	–	–
Cc1ccc(CN(C)C(=O)c2ccc(NS(=O)(=O)c3ccc4[nH]c(=O)[nH]c4c3)cc2)cc1	–	–	–	·	–	–
C[C@H]1CN([C@@H](C)CO)C(=O)Cc2cc(NS(=O)(=O)c3ccccc3)ccc2O[C@@H]1CN(C)Cc1ccc(Oc2ccccc2)cc1	–	–	–	–	–	–
O=C(Nc1ccccc1F)N1C[C@@H]2[C@H](c3ccccc31)[C@H](CO)N2C(=O)C1CCCC1	–	–	–	–	–	–
CCOC(=O)c1cn[nH]c1NC(=S)Nc1ccc(Cl)cc1	–	–	–	–	–	-40.6
C[C@H]1CCCCO[C@H](CN(C)C(=O)Cc2ccccc2)[C@@H](C)CN([C@@H](C)CO)C(=O)c2cc(NS(=O)(=O)c3cn(C)cn3)ccc2O1	–	–	–	–	–	–
COc1ccc(S(=O)(=O)N(C)C[C@@H]2OCCCC[C@H](C)Oc3ccc(NC(=O)Nc4cccc5ccccc45)cc3C(=O)N([C@H](C)CO)C[C@H]2C)cc1	–	–	–	34	–	–
O=C1c2cccnc2C(Nc2ccc(F)c(Cl)c2)N1Cc1cccs1 (centres undefined)	–	66	–	·	–	–
COc1ccc(C#Cc2ccc([C@@H]3[C@H](CO)N4CCCCN(C)C[C@@H]34)cc2)cc1	–	–	–	–	63.3	–
Cc1sc(NC(=O)C2CCCC2)c(C#N)c1C	–	·	–	·	–	–
Cc1ccc(NC(=O)c2ccccc2)cc1	·	–	–	·	·	·
Cc1ccc(NCc2cccc(B(O)O)c2)cc1	–	43	–	·	–	–
Oc1ccc(-c2nc3cnccn3c2Nc2ccc3c(c2)OCCO3)cc1	?	–	–	–	–	–
COc1ccccc1NC(=O)Nc1ccc2c(c1)C(=O)N(C)C[C@@H](OC)[C@@H](C)CN(C)[C@@H](C)CO2	–	–	–	–	–	–
O=C(Nc1cccnc1)c1cc(Br)c(Br)s1	–	–	–	–	–	–
SMILES	AF4-AF9 inh	GSIS activator	RAD54 branch	E-sel inducer	RAD52 anneal inh	rRNA inh HTS
COC(=O)C1=C(C)N(Cc2ccc(C(F)(F)F)cc2)C(=NCc2ccccc2)NC1c1cccc(C(F)(F)F)c1 (centres undefined)	–	158	·	–	–	–
C#CCOCCOCCOCCNc1nc(N2CCN(C(=O)CCCCCCCCCCNC(=O)[C@H](CCCCN)n3cc(CCO)nn3)CC2)nc(N2CCN(C(=O)CCCCCCCCCCNC(=O)[C@H](CCCCN)n3cc(CCO)nn3)CC2)n1	·	·	50.0	·	·	·
COc1cc(-c2nc3cnccn3c2Nc2ccc(C)cc2)ccc1O	–	–	–	·	–	-41
CN(C)CCNc1ncnc2oc(-c3ccccc3)c(-c3ccccc3)c12	–	53	–	·	–	–
Cc1noc(C)c1S(=O)(=O)N(C)C[C@H]1OCCCC[C@H](C)Oc2ccc(NC(=O)c3ccccc3)cc2C(=O)N([C@H](C)CO)C[C@@H]1C	–	–	–	–	–	–
COc1ccc(N(C)S(=O)(=O)c2cccc(C(=O)OCC(=O)c3c(N)n(C)c(=O)n(C)c3=O)c2)cc1	–	·	–	–	–	–
CC(=O)N1c2ccc(S(=O)(=O)N3CCC(C(=O)NCc4ccc(C)cc4)CC3)cc2CC1C (centres undefined)	–	–	–	·	–	–
CCOc1cc(N2CCOCC2)c(OCC)cc1NC(=O)c1ccc(S(=O)(=O)N2CC(C)OC(C)C2)cc1 (centres undefined)	–	–	–	131	–	–
O=C(Oc1c(-c2ccccc2)c(=O)n2c3c(cccc13)CC2)c1ccc(F)cc1	–	·	·	·	–	·
CCNC(=O)CC1S/C(=N/N=C(\C)c2ccccc2)NC1=O (centres undefined)	–	–	·	·	–	–
C[C@H]1CN([C@@H](C)CO)C(=O)c2cccc(NC(=O)Nc3ccc(C(F)(F)F)cc3)c2O[C@@H]1CN(C)Cc1ccncc1	–	–	–	–	–	–
CO[C@@H]1CN(C)C(=O)c2ccc(NC(=O)c3ccccc3)cc2OC[C@H](C)N(C(C)=O)C[C@H]1C	–	–	–	–	–	–
O=C(C[C@H]1CC[C@@H]2[C@H](COC[C@H](O)CN2C(=O)c2cnccn2)O1)N1CCN(c2ccccc2)CC1	–	–	–	–	–	–
COc1cccc(NC(=O)N2[C@@H]3CNC[C@H]2C3c2ccc(-c3cccnc3)cc2)c1 (some centres undefined)	–	–	·	–	–	–
CCOc1cccc2cc(C(=O)Nc3cc(C)on3)c(=O)oc12	·	45	–	·	·	·
CO[C@@H]1CN(C)C(=O)c2ccc(NC(=O)C3CCOCC3)cc2OC[C@@H](C)N(CC2CC2)C[C@H]1C	–	–	–	–	–	–
CS(=O)(=O)c1ccc(C(=O)OCC(=O)NC23CC4CC(CC(C4)C2)C3)cc1[N+](=O)[O-]	–	–	·	–	–	–
Cc1cc(-c2n[nH]c(=S)n2/N=C/C(Cl)=C/c2ccccc2)n[nH]1	·	–	–	·	·	·
NC1(C(=O)O)CSSC1	48	–	·	–	–	–
Cc1ccc(S(=O)(=O)C2(C(=O)N3CCN(c4cc(C)ccc4C)CC3)CC2)cc1	37.8	–	–	–	–	–
CC(C)CN1CCN(C(=O)COC(=O)c2ccc(S(C)(=O)=O)c([N+](=O)[O-])c2)CC1	–	138.3	–	–	–	–
CCOC(=O)Cc1nn(Cc2ccccc2)c(=O)c2ccccc12	–	88.7	·	–	–	-25.9
